Measurements as given in ChEMBL document CHEMBL1134325, “Diaminoindanes as microsomal triglyceride transfer protein inhibitors” (J Med Chem, 2001).
Several values for one entry are separate records, joined by “and”; a condition that tells them apart may be missing. Equal values may be shown once. Blank lines part the entries; values can stand above or below the compound they belong to.

Assays:
[1] = system: Rattus norvegicus; experiment: Inhibition of total cholesterol in normolipidemic rats after 6 hr of 10 mg/kg oral dosing; format: functional
In short: (§1)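 Overnight-fasted normolipidemic rats received a single oral dose in cornstarch vehicle. Blood was drawn at 2, 6 and 24 h post-dose and assayed for triglycerides and total cholesterol, with free access to food after the 6 h sample. Value is mean percent inhibition versus a separate vehicle-treated group, unpaired t test p < 0.05, NS = no significant change, N = 6.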

[2] = system: Canis familiaris; experiment: Inhibition of plasma total cholesterol in the normolipidemic dogs after day 3 of oral administration of 10 mg/kg/day.; format: functional, Canis lupus familiaris
In short: (§2)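 Normolipidemic dogs dosed once daily for 4 days by oral gavage, compound suspended in cornstarch vehicle. Plasma sampled 24 h after dosing on days 0, 2, 3 and 4, assayed for triglycerides and total cholesterol (mg/dL). Mean percent inhibition versus day-0 level is given for treated dogs; n = 6 per group; significance by one-way ANOVA, p < 0.05.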

[3] = system: Canis familiaris; experiment: Inhibition of plasma total cholesterol in the normolipidemic dogs after day 2 of oral administration of 10 mg/kg/day.; format: functional, Canis lupus familiaris; in short: as §2
[4] = system: Canis familiaris; experiment: Inhibition of plasma total cholesterol in the normolipidemic dogs after day 0 of oral administration of 10 mg/kg/day.; format: functional, Canis lupus familiaris; in short: as §2
[5] = system: Rattus norvegicus; experiment: Inhibition of total cholesterol in normolipidemic rats after 24 hr of 50 mg/kg oral dosing; format: functional; in short: as §1
[6] = system: Canis familiaris; experiment: Inhibition of plasma total triglycerides in the normolipidemic dogs after day 0 of oral administration of 10 mg/kg/day.; format: functional, Canis lupus familiaris; in short: as §2
[7] = system: Canis familiaris; experiment: Inhibition of plasma total cholesterol in the normolipidemic dogs after day 3 of oral administration of 5 mg/kg/day.; format: functional, Canis lupus familiaris; in short: as §2
[8] = system: Canis familiaris; experiment: Inhibition of plasma total triglycerides in the normolipidemic dogs after day 4 of oral administration of 10 mg/kg/day. Values in the parentheses indicate mean percent inhibition for drug treated dogs.; format: functional, Canis lupus familiaris
[9] = system: Canis familiaris; experiment: Inhibition of plasma total triglycerides in the normolipidemic dogs after day 4 of oral administration of 5 mg/kg/day.; format: functional, Canis lupus familiaris
[10] = system: Canis familiaris; experiment: Inhibition of plasma total cholesterol in the normolipidemic dogs after day 4 of oral administration of 5 mg/kg/day. Values in the parentheses indicate mean percent inhibition for drug treated dogs.; format: functional, Canis lupus familiaris; in short: as §2
[11] = system: Rattus norvegicus; experiment: Inhibition of plasma triglycerides in normolipidemic rats after 6 hr of 50 mg/kg oral dosing; format: functional; in short: as §1
[12] = system: Rattus norvegicus; experiment: Inhibition of total cholesterol in normolipidemic rats after 6 hr of 50 mg/kg oral dosing; format: functional; in short: as §1
[13] = system: Canis familiaris; experiment: Inhibition of plasma total triglycerides in the normolipidemic dogs after day 2 of oral administration of 5 mg/kg/day.; format: functional, Canis lupus familiaris; in short: as §2
[14] = system: Rattus norvegicus; experiment: Inhibition of plasma triglycerides in normolipidemic rats after 24 hr of 10 mg/kg oral dosing; no significant change; format: functional, organism-based; design: dose 10 mg/kg; in short: as §1
[15] = system: Canis familiaris; experiment: Inhibition of plasma total cholesterol in the normolipidemic dogs after day 0 of oral administration of 5 mg/kg/day.; format: functional, Canis lupus familiaris; in short: as §2
[16] = system: Canis familiaris; experiment: Inhibition of plasma total triglycerides in the normolipidemic dogs after day 3 of oral administration of 5 mg/kg/day.; format: functional, Canis lupus familiaris
[17] = system: Rattus norvegicus; experiment: Inhibition of plasma triglycerides in normolipidemic rats after 6 hr of 10 mg/kg oral dosing; format: functional; in short: as §1
[18] = system: Canis familiaris; experiment: Inhibition of plasma total triglycerides in the normolipidemic dogs after day 2 of oral administration of 10 mg/kg/day.; format: functional, Canis lupus familiaris; in short: as §2
[19] = system: Canis familiaris; experiment: Inhibition of plasma total cholesterol in the normolipidemic dogs after day 2 of oral administration of 5 mg/kg/day.; format: functional, Canis lupus familiaris; in short: as §2
[20] = system: Rattus norvegicus; experiment: Inhibition of plasma triglycerides in normolipidemic rats after 24 h of 50 mg/kg oral dosing; no significant change; format: functional, organism-based; design: dose 50 mg/kg; in short: as §1
[21] = system: Rattus norvegicus; experiment: Inhibition of total cholesterol in normolipidemic rats after 2 hr of 10 mg/kg oral dosing; format: functional; in short: as §1
[22] = system: Canis familiaris; experiment: Inhibition of plasma total triglycerides in the normolipidemic dogs after day 0 of oral administration of 5 mg/kg/day.; format: functional, Canis lupus familiaris; in short: as §2
[23] = system: Rattus norvegicus; experiment: Inhibition of total cholesterol in normolipidemic rats after 2 hr of 50 mg/kg oral dosing; format: functional; in short: as §1
[24] = system: Rattus norvegicus; experiment: Inhibition of plasma triglycerides in normolipidemic rats after 2 hr of 10 mg/kg oral dosing; format: functional; in short: as §1
[25] = target: T1, Microsomal triglyceride transfer protein large subunit (Homo sapiens, UniProt P55157); experiment: In vitro inhibitory activity against MTP using MTP transfer assay
T1 sequence (P55157 whole entry): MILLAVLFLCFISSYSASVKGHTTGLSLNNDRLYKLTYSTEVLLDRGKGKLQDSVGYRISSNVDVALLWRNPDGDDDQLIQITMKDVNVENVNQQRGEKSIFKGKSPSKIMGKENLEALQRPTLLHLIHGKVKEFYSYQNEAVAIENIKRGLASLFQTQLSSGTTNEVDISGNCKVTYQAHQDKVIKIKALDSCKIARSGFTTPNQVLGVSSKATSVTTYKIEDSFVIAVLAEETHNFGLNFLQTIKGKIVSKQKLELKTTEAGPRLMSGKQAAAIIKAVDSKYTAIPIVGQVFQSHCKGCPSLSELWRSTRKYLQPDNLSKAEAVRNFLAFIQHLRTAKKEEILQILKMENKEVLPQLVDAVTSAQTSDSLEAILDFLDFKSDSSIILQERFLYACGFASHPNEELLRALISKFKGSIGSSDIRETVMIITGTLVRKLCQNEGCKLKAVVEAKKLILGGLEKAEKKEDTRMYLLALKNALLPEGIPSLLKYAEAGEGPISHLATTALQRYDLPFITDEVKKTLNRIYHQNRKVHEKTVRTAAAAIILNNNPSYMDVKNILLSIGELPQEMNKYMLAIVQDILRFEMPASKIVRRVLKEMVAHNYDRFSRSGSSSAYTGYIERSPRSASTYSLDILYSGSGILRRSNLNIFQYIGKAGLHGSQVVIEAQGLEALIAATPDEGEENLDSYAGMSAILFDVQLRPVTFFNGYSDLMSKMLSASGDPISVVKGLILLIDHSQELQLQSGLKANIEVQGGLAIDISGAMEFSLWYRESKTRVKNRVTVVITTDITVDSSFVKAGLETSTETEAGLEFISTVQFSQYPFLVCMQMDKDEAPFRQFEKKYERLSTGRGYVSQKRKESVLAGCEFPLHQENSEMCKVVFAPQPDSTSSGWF

[26] = system: Rattus norvegicus; experiment: Inhibition of total cholesterol in normolipidemic rats after 24 hr of 10 mg/kg oral dosing; no significant change; format: functional, organism-based; design: dose 10 mg/kg; in short: as §1
[27] = system: Canis familiaris; experiment: Inhibition of plasma total triglycerides in the normolipidemic dogs after day 3 of oral administration of 10 mg/kg/day.; format: functional, Canis lupus familiaris
[28] = system: Canis familiaris; experiment: Inhibition of plasma total cholesterol in the normolipidemic dogs after day 4 of oral administration of 10 mg/kg/day. Values in the parentheses indicate mean percent inhibition for drug treated dogs.; format: functional, Canis lupus familiaris; in short: as §2
[29] = system: Rattus norvegicus; experiment: Inhibition of plasma triglycerides in normolipidemic rats after 2 hr of 50 mg/kg oral dosing; format: functional; in short: as §1
[30] = system: Rattus norvegicus; experiment: Inhibition of total cholesterol in normolipidemic rats after 6 hr of 5 mg/kg oral dosing; format: functional; conditions: 5 mg/kg; in short: as §1
[31] = system: Rattus norvegicus; experiment: Inhibition of total cholesterol in normolipidemic rats after 2 h of 5 mg/kg oral dosing; format: functional; conditions: 5 mg/kg; in short: as §1
[32] = system: Canis familiaris; experiment: Inhibition of plasma total triglycerides in the normolipidemic dogs after day 4 of oral administration of 5 mg/kg/day; format: functional, Canis lupus familiaris
[33] = system: Rattus norvegicus; experiment: Inhibition of plasma triglycerides in normolipidemic rats after 24 hr of 50 mg/kg oral dosing; format: functional; in short: as §1
[34] = system: Rattus norvegicus; experiment: Inhibition of total cholesterol in normolipidemic rats after 24 hr of 5 mg/kg oral dosing; no significant change; format: functional, organism-based; design: dose 5 mg/kg; in short: as §1
[35] = system: Canis familiaris; experiment: Inhibition of plasma total cholesterol in the normolipidemic dogs after day 4 of oral administration of 5 mg/kg/day; format: functional, Canis lupus familiaris; in short: as §2
[36] = system: Canis familiaris; experiment: Inhibition of plasma total cholesterol in the normolipidemic dogs after day 2 of oral administration of 5 mg/kg/ day.; format: functional, Canis lupus familiaris; in short: as §2
[37] = target: Apolipoprotein B-100 (Homo sapiens) (UniProt P04114); experiment: Inhibition of apolipoprotein B (apoB) secreted by human hepatoma cells (Hep G2) at 100 nM
Sequence of Apolipoprotein B-100 (Homo sapiens) (P04114 whole entry): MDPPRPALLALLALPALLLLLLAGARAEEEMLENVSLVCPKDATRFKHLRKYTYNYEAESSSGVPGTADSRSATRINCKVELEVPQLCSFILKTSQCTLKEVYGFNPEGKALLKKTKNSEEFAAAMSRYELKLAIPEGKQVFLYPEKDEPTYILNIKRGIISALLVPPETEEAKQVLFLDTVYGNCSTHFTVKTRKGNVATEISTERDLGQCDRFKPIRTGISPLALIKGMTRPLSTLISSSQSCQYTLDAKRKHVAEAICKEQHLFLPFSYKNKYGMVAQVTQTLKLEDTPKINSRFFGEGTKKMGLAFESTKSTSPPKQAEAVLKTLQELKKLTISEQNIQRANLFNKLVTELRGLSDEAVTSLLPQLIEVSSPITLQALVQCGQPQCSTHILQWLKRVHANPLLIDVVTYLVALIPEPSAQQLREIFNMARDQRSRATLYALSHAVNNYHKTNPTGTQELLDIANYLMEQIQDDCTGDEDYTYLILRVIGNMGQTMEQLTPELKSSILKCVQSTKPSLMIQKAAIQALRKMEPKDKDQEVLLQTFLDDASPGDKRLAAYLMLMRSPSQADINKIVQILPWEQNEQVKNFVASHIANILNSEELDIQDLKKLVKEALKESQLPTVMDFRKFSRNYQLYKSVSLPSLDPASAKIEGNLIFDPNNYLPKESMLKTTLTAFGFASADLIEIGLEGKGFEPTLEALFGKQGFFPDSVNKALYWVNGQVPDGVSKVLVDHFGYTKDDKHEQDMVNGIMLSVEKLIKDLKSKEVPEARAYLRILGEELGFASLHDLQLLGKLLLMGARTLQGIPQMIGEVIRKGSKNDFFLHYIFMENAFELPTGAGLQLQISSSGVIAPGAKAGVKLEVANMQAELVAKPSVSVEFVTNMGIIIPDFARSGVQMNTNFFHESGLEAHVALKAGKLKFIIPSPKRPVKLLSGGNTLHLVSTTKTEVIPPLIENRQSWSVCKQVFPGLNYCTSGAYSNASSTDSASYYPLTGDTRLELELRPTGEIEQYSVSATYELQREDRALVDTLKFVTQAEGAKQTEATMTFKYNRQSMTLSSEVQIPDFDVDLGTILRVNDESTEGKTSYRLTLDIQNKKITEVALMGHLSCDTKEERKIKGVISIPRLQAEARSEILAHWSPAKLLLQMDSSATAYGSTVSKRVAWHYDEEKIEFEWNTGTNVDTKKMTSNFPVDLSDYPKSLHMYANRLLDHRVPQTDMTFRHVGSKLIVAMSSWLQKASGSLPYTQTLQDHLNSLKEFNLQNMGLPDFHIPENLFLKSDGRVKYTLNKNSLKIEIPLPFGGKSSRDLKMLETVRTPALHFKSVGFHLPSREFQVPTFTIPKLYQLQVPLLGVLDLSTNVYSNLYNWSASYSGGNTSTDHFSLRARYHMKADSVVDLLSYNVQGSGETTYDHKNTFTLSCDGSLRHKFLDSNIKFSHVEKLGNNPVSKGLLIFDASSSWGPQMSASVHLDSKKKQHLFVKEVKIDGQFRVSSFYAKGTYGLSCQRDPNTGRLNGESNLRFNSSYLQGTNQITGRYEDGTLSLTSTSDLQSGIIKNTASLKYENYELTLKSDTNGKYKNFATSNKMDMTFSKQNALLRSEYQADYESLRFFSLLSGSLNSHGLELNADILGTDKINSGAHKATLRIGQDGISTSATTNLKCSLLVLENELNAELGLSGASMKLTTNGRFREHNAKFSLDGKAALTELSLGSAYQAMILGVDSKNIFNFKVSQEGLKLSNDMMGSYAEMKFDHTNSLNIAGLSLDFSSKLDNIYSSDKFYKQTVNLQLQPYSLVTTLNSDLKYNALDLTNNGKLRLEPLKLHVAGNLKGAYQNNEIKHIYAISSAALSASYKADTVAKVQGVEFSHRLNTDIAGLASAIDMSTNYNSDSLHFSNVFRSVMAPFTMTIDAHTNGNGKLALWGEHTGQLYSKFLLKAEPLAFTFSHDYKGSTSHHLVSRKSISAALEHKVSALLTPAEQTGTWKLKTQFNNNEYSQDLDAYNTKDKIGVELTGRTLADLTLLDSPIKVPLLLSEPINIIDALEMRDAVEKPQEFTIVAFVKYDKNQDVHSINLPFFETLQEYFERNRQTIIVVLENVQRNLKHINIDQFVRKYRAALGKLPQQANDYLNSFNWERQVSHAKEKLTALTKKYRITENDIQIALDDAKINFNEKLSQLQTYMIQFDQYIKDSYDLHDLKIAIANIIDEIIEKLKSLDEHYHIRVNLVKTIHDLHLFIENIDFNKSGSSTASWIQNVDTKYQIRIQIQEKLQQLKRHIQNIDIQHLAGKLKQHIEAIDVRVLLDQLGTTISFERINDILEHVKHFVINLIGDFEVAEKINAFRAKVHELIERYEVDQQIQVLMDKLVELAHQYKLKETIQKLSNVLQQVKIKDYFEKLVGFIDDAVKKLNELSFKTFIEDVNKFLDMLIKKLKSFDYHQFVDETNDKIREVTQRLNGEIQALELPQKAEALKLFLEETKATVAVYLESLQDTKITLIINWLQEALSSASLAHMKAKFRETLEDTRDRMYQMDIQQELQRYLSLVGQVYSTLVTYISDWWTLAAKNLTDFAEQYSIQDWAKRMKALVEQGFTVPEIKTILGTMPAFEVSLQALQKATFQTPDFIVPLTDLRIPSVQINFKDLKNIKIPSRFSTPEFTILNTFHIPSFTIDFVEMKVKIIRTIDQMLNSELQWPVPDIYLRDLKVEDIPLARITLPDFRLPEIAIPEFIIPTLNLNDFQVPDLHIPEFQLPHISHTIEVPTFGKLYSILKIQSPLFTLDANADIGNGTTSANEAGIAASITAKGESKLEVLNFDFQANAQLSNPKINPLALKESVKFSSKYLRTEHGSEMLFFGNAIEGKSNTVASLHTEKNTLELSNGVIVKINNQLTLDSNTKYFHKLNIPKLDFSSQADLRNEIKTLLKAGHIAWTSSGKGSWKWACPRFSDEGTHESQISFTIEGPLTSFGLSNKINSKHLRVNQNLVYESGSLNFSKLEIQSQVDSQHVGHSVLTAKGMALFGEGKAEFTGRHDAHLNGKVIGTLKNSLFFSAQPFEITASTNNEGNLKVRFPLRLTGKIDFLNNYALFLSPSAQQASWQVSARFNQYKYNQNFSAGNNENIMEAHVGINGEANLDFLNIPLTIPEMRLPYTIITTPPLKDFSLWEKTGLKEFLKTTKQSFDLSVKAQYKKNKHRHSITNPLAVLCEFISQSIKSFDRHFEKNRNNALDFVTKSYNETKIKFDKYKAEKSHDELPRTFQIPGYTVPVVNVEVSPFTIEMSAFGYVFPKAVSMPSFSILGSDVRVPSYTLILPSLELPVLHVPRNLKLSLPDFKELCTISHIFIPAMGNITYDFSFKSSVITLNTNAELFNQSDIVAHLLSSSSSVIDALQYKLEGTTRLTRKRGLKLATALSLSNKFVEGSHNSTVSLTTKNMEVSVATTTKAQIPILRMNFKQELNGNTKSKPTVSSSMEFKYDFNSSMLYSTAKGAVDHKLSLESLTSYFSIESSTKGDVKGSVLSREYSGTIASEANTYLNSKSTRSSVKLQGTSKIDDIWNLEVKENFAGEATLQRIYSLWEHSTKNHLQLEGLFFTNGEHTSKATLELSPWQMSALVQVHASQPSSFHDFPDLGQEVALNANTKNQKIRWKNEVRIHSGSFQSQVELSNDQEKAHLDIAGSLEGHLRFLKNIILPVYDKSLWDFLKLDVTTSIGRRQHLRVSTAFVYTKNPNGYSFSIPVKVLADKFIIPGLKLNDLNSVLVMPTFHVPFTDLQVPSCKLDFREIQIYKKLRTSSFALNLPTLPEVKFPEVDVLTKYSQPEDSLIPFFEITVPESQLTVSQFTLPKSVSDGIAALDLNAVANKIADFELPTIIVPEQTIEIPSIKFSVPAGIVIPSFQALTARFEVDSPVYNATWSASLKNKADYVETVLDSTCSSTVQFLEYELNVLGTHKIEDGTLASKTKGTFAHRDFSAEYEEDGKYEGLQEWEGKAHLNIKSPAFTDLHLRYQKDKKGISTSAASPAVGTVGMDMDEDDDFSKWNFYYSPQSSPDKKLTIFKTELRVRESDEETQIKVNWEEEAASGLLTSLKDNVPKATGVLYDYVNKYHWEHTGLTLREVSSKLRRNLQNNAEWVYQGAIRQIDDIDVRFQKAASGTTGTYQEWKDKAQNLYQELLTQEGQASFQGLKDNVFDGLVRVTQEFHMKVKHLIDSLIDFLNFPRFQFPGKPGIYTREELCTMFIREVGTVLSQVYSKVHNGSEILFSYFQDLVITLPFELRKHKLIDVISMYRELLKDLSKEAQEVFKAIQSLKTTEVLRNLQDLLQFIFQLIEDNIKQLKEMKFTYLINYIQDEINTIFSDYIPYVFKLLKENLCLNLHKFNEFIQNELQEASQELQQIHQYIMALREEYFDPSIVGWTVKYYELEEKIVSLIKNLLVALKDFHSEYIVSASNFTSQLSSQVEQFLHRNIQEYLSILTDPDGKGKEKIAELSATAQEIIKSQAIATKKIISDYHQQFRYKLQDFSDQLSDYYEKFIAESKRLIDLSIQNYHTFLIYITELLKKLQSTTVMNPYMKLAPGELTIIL

SMILES: Cc1cccc(C(=O)Nc2ccc3c(c2)C[C@@H](NCc2ccccn2)C3)c1-c1ccc(C(F)(F)F)cc1
- Reduction [1]: 35%
- Lipid level [2]: <54 mg/dL
- Lipid level [3]: <69 mg/dL
- Lipid level [4]: 125 mg/dL
- Reduction [5]: 29%
- Lipid level [6]: 46 mg/dL
- Lipid level [7]: <99 mg/dL
- Lipid level [8]: <23 mg/dL
- Lipid level [9]: 32 mg/dL
- Lipid level [10]: <94 mg/dL
- Reduction [11]: 88%
- Reduction [12]: 57%
- Lipid level [13]: 38 mg/dL
- NS [14]: no significant change
- Lipid level [15]: 130 mg/dL
- Lipid level [16]: 41 mg/dL
- Reduction [17]: 47%
- Lipid level [18]: <26 mg/dL
- Lipid level [19]: <110 mg/dL
- NS [20]: no significant change
- Reduction [21]: 34%
- Lipid level [22]: 36 mg/dL
- Reduction [23]: 40%
- Reduction [24]: 86%
- IC50 [25]: 100 nM
- NS [26]: no significant change
- Lipid level [27]: <27 mg/dL
- Lipid level [28]: <36 mg/dL
- Reduction [29]: 91%

SMILES: Cc1cccc(C(=O)Nc2ccc3c(c2)C[C@H](NS(=O)(=O)c2cccs2)C3)c1-c1ccc(C(F)(F)F)cc1
- Reduction [1]: 39%
- Reduction [30]: 50% and 34%
- Reduction [31]: 25% and 23%
- Lipid level [7]: <72 mg/dL
- Reduction ([11]; 50 mg/kg): 83% and 56%
- Lipid level [32]: <20 mg/dL
- Lipid level [13]: <24 mg/dL
- Reduction [33]: 76%
- NS [34]: no significant change
- NS [14]: no significant change
- Lipid level [15]: 120 mg/dL
- Lipid level [16]: <24 mg/dL
- Reduction [17]: 56%
- Reduction [21]: 26%
- Lipid level [22]: 31 mg/dL
- Lipid level [35]: <70 mg/dL
- Reduction [24]: 83%
- Lipid level [36]: <81 mg/dL
- IC50 [25]: 50 nM
- NS [26]: no significant change
- Reduction ([29]; 50 mg/kg): 88% and 83%

- inhibition [37]: 30%
- IC50 [25]: 410 nM
SMILES: Cc1cccc(C(=O)Nc2ccc3c(c2)C[C@H](NCc2ccccn2)C3)c1-c1ccc(C(F)(F)F)cc1
